Measurements: ChEMBL document CHEMBL4428107 (Bioorg Med Chem, 2016)

Experiments:
Histone deacetylase 2 [1] = target: T1, Histone deacetylase 2 (Homo sapiens, UniProt Q92769); test: Inhibition of full length recombinant human HDAC2 expressed in baculovirus expression system using fluorogenic peptide RHKK(Ac) as substrate by fluorescence assay
HCT-116 = test: Antiproliferative activity against human HCT116 cells assessed as reduction in cell viability after 72 hrs by MTS-PMS assay; assay type: functional; details: Homo sapiens, HCT-116, 72 h
In short: (§1)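 MTS-PMS viability test. Cells were seeded at 3,000/well and left 24 h at 37 °C, 5% CO2, then exposed to compound for 72 h. Screening was at 50 μM for HCT116 and MCF-7 and […], with final DMSO ≤1%. MTS:PMS was mixed 20:1, added for 3 h, and absorbance read at 490 nm. At least two independent runs were done, each in triplicate.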

MCF7 = test: Antiproliferative activity against human MCF7 cells assessed as reduction in cell viability after 72 hrs by MTS-PMS assay; details: MCF7, 72 h
MDA-MB-231 = test: Antiproliferative activity against human MDA-MB-231 cells assessed as reduction in cell viability after 72 hrs by MTS-PMS assay; assay type: functional; details: MDA-MB-231, 72 h; in short: as §1
MOLT-4 = test: Antiproliferative activity against human MOLT4 cells assessed as reduction in cell viability after 70 hrs by Quanti-blue assay; assay type: functional; details: Homo sapiens, MOLT-4, 70 h
In short: (§2)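 Quanti-Blue viability kit. HuT-78 and Molt-4 cells were grown in RPMI-1640 and seeded at 10^5 cells/mL. Compounds were screened at 50 μM for 70 h, with detection reagent present for the final 2 h. Fluorescence was read at ex 530/em 590 nm. IC50 from dose-response came from linear regression. Three independent runs.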

HuT78 = test: Antiproliferative activity against human HUT78 cells assessed as reduction in cell viability after 70 hrs by Quanti-blue assay; assay type: functional; details: Homo sapiens, HuT78, 70 h; in short: as §2
[2] = Antiproliferative activity against human PBMC assessed as reduction in cell viability after 70 hrs by Quanti-blue assay; assay type: cell-based
In short: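 QB fluorescence viability assay; hPBMCs purified by density centrifugation from purchased human blood, stored frozen, resuspended in RPMI-1640 with 10% heat-inactivated FBS, HEPES, pyruvate, non-essential amino acids and BME; seeded at 10^6 cells/mL. Compounds at 50 μM, 70 h plus 2 h with detection reagent; λex 530/λem 590 nm. Three independent repeats.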

[3] = Immunomodulatory activity in human TALL-104 cells assessed as effect on degranulation by measuring augmentation of CD3-stimulated anti-LAMP fluorescence at 100 uM preincubated for 30 mins followed by anti-LAMP addition and incubated for 50 mins in the dark by flow cytometric analysis relative to control; assay type: functional
Histone deacetylase 1 = Histone deacetylase 1 (Homo sapiens, UniProt Q13547); test: Inhibition of recombinant full length C-terminal FLAG-tagged/C-terminal His-tagged human HDAC1 using fluorogenic substrate by fluorescence assay
Chain of Histone deacetylase 1 (Q13547 whole entry): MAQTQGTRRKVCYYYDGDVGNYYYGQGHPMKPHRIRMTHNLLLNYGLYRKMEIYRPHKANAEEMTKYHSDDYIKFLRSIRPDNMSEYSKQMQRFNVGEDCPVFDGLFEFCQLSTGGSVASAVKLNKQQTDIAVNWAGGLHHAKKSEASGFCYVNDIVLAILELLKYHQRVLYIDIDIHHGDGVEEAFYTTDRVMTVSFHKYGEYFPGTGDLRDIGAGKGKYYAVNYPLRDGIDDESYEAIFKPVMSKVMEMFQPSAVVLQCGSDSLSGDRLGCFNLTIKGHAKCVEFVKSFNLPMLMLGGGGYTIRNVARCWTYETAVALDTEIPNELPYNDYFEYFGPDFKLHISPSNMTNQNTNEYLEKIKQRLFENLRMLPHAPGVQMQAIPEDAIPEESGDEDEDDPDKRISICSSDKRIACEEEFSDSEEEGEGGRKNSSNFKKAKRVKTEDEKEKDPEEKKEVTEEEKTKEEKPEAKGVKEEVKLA
In short: (§3)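 Outsourced HDAC isozyme panel run under proprietary protocols. Each compound was tested at 10 μM and 5 μM, using HDAC substrate 3 at 10 μM, with fluorescence read-out. […] IC50 range was bracketed from % inhibition at the two concentrations.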

Histone deacetylase 2 [4] = target: T1, Histone deacetylase 2; test: Inhibition of recombinant full length C-terminal His-tagged human HDAC2 expressed in baculovirus expression system using fluorogenic substrate by fluorescence assay
[5] = target: Histone deacetylase 3/Nuclear receptor corepressor 2 (HDAC3/NCoR2) (Homo sapiens, UniProt O15379); test: Inhibition of recombinant full length C-terminal His-tagged human HDAC3/GST-tagged human Ncor2 (395 to 489 residues) expressed in baculovirus expression system using fluorogenic substrate by fluorescence assay; in short: as §3
Histone deacetylase 4 = Histone deacetylase 4 (Homo sapiens, UniProt P56524); test: Inhibition of recombinant C-terminal His-tagged/N-terminal GST-tagged human HDAC4 (627 to 1084 residues) expressed in baculovirus expression system using fluorogenic substrate by fluorescence assay
Chain of Histone deacetylase 4 (P56524 whole entry, the tested form may be a part): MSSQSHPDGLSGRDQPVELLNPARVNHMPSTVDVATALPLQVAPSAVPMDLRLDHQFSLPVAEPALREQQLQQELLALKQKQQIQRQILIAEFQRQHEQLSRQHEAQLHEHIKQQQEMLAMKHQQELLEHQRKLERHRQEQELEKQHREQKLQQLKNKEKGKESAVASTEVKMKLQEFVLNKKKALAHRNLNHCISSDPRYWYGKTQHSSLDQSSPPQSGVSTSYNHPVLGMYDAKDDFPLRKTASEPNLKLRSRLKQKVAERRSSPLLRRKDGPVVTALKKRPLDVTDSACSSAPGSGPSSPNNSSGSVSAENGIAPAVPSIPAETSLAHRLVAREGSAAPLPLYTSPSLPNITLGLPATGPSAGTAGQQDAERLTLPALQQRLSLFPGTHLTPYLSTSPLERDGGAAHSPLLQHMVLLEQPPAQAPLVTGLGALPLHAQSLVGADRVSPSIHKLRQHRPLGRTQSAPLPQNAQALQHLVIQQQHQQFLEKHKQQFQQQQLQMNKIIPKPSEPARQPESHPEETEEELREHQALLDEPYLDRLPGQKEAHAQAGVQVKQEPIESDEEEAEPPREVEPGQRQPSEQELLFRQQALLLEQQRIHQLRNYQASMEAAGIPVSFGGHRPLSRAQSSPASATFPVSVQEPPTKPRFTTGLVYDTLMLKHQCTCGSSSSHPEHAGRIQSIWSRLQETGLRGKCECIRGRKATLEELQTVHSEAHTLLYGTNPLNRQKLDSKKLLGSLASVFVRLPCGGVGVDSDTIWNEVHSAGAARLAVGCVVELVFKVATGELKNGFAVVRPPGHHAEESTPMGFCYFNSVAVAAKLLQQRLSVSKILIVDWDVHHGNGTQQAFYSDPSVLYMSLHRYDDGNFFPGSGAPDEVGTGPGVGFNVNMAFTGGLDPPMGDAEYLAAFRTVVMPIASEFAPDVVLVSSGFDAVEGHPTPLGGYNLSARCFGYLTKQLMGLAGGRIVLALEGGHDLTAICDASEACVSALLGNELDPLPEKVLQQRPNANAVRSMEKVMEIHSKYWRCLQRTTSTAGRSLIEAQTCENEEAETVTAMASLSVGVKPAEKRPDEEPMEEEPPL
In short: (§4)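 Outsourced HDAC isozyme panel run under proprietary protocols. Each compound was tested at 10 μM and 5 μM, using Class 2a HDAC substrate at 2 μM, with fluorescence read-out. […] IC50 range was bracketed from % inhibition at the two concentrations.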

Histone deacetylase 5 = Histone deacetylase 5 (Homo sapiens, UniProt Q9UQL6); test: Inhibition of recombinant C-terminal His-tagged human HDAC5 catalytic domain (656 to 1122 residues) expressed in baculovirus expression system using fluorogenic substrate by fluorescence assay; in short: as §4
Histone deacetylase 7 = Histone deacetylase 7 (Homo sapiens, UniProt Q8WUI4); test: Inhibition of recombinant N-terminal GST-tagged human HDAC7 (518 to end residues) expressed in baculovirus expression system using fluorogenic substrate by fluorescence assay; in short: as §4
Chain of Histone deacetylase 7 (Q8WUI4 whole entry): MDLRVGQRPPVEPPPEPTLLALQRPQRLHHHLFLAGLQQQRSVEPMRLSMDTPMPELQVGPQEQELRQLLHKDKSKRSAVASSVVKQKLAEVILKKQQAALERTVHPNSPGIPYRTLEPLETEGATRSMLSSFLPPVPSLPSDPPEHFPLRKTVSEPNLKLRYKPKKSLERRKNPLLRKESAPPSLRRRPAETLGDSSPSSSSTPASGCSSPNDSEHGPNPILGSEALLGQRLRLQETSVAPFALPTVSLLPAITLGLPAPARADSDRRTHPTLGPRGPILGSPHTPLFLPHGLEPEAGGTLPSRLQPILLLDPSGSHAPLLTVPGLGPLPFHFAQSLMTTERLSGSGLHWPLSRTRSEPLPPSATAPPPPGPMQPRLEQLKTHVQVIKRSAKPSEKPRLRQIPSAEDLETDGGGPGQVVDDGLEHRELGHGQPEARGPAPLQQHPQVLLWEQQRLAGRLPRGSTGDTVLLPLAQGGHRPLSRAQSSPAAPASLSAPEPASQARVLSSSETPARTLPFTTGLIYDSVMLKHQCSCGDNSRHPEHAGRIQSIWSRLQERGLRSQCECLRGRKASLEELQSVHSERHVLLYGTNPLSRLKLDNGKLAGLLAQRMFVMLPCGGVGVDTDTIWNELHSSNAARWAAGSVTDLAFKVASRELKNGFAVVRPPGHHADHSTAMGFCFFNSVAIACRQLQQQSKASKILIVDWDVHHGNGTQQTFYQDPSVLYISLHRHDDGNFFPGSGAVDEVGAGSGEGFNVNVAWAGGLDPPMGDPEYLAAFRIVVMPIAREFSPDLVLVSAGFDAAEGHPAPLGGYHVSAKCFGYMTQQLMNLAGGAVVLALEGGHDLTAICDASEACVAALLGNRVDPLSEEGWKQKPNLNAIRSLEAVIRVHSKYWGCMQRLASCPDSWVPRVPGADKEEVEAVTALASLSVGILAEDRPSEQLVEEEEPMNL

Histone deacetylase 8 = Histone deacetylase 8 (Homo sapiens, UniProt Q9BY41); test: Inhibition of recombinant full length C-terminal His-tagged human HDAC8 expressed in baculovirus expression system using fluorogenic substrate by fluorescence assay; in short: as §4
Histone deacetylase 9 = Histone deacetylase 9 (Homo sapiens, UniProt Q9UKV0); test: Inhibition of recombinant C-terminal His-tagged human HDAC9 (604 to 1066 residues) expressed in baculovirus expression system using fluorogenic substrate by fluorescence assay; in short: as §4
Chain of Histone deacetylase 9 (Q9UKV0 whole entry, the tested form may be a part): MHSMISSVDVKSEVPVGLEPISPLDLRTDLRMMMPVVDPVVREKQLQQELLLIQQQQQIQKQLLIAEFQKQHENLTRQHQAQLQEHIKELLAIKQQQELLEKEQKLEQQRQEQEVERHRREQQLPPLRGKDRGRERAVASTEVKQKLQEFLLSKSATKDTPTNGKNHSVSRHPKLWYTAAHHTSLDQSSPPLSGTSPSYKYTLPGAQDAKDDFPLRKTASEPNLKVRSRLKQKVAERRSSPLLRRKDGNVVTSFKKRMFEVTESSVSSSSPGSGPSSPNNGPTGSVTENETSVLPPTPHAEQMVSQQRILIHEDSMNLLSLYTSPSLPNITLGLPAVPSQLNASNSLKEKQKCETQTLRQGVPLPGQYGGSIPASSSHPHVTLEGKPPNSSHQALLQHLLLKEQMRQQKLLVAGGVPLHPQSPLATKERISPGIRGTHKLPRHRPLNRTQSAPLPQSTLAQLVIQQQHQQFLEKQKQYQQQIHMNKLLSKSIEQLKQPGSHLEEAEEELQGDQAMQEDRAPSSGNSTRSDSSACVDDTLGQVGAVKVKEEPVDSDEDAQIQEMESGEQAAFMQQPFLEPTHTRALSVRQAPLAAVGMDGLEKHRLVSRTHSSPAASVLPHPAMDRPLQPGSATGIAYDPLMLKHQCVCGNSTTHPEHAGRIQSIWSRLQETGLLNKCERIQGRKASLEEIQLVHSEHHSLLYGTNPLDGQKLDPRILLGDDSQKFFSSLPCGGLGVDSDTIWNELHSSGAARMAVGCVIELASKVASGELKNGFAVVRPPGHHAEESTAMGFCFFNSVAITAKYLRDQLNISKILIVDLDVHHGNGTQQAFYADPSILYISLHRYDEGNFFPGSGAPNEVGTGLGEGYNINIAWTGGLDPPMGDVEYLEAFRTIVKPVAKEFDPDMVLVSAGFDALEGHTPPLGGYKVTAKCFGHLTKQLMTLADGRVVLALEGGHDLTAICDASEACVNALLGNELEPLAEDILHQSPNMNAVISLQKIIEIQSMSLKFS

[6] = target: Polyamine deacetylase HDAC10 (Homo sapiens, UniProt Q969S8); test: Inhibition of recombinant N-terminal FLAG-tagged human HDAC10 (2 to 631 residues) expressed in baculovirus expression system using fluorogenic substrate by fluorescence assay; in short: as §3
Chain of Polyamine deacetylase HDAC10 (Q969S8 whole entry, the tested form may be a part): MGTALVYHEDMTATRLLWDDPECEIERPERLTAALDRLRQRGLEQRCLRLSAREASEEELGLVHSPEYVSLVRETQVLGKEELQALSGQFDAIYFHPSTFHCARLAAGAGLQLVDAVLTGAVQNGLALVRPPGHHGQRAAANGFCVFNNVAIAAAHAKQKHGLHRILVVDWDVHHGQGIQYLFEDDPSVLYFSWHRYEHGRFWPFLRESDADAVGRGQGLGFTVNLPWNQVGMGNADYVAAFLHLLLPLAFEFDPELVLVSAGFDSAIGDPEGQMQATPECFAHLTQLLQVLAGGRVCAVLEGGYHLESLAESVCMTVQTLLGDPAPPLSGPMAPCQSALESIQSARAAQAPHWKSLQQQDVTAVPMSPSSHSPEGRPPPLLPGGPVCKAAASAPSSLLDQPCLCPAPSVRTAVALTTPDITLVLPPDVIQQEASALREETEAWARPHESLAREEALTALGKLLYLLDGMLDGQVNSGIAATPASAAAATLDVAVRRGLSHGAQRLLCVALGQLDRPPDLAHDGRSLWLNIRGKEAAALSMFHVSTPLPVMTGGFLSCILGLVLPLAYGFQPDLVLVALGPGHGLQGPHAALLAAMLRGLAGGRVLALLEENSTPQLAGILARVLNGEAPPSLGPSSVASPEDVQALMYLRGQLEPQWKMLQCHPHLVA

Histone deacetylase 11 = Histone deacetylase 11 (Homo sapiens, UniProt Q96DB2); test: Inhibition of full length recombinant human HDAC11 expressed in baculovirus expression system using fluorogenic substrate by fluorescence assay; in short: as §4
Chain of Histone deacetylase 11 (Q96DB2 whole entry): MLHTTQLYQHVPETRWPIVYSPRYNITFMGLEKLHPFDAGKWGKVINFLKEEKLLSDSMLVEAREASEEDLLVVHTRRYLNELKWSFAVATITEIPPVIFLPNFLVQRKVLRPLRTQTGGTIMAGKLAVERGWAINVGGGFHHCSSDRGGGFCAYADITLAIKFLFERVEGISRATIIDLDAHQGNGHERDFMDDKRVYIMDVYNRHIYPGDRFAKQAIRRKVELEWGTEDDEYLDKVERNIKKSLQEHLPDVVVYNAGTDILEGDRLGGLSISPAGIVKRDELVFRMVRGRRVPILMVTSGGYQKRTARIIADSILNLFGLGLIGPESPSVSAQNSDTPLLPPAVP

[7] = target: Protein deacetylase HDAC6 (Homo sapiens, UniProt Q9UBN7); test: Inhibition of recombinant full length N-terminal GST-tagged human HDAC6 expressed in baculovirus expression system using fluorogenic substrate by fluorescence assay; in short: as §3

T1 sequence (Q92769 whole entry): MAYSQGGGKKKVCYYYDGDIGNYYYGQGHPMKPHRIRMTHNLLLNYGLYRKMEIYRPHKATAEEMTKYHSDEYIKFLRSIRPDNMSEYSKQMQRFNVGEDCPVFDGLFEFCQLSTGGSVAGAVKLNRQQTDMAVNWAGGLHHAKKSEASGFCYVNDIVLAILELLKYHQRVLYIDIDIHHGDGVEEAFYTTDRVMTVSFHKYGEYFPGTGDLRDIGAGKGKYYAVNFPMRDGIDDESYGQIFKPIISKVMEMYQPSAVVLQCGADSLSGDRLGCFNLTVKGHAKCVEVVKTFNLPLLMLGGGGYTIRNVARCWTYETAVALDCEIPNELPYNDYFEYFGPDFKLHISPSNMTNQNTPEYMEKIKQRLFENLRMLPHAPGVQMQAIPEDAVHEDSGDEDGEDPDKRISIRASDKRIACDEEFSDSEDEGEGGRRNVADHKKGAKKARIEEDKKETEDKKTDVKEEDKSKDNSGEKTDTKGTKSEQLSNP

Compound | IC50 (Histone deacetylase 2 [1]) [µM] | GI50 (HCT-116) [µM] | GI50 (MCF7) [µM] | GI50 (MDA-MB-231) [µM] | GI50 (MOLT-4) [µM] | GI50 (HuT78) [µM] | GI50 at 70 h [2] [µM] | Activity [3] [%] | IC50 (Histone deacetylase 1) [µM] | IC50 (Histone deacetylase 2 [4]) [µM] | IC50 [5] [µM] | IC50 (Histone deacetylase 4) [µM] | IC50 (Histone deacetylase 5) [µM] | IC50 (Histone deacetylase 7) [µM] | IC50 (Histone deacetylase 8) [µM] | IC50 (Histone deacetylase 9) [µM] | IC50 [6] [µM] | IC50 (Histone deacetylase 11) [µM] | IC50 [7] [µM]
CCNC(=O)OCCCC(=O)NCCc1ccccc1 | > 1 | > 50 | > 50 | > 50 | > 50 | > 50 | > 50 | 100 | – | – | – | – | – | – | – | – | – | – | –
CCOC(=O)NCCCC(=O)NCCc1ccc(Cl)cc1 | > 1 | > 50 | > 50 | > 50 | > 50 | > 50 | > 50 | 85 | – | – | – | – | – | – | – | – | – | – | –
O=C(CCCC(=O)NCCc1ccccc1)NO | > 1 | > 50 | > 50 | > 50 | > 50 | > 50 | > 50 | 113 | 5 to 10 | 5 to 10 | 5 to 10 | 5 to 10 | > 10 | > 10 | 5 to 10 | 5 to 10 | 5 to 10 | 5 to 10 | < 5
CCSC(=O)NCCCC(=O)NCCc1ccccc1 | > 1 | > 50 | > 50 | > 50 | > 50 | > 50 | > 50 | 76 | – | – | – | – | – | – | – | – | – | – | –
CCOC(=O)NCCCCC(=O)NCc1ccccc1 | > 1 | > 50 | > 50 | > 50 | > 50 | > 50 | > 50 | 93 | – | – | – | – | – | – | – | – | – | – | –
CCOC(=O)NCCCC(=O)Nc1nc(-c2cccc([N+](=O)[O-])c2)cs1 | > 1 | > 50 | > 50 | > 50 | > 50 | > 50 | > 50 | 58 | – | – | – | – | – | – | – | – | – | – | –
CCOC(=O)NCCCC(=O)Nc1nccs1 | > 1 | > 50 | > 50 | > 50 | > 50 | > 50 | > 50 | 91 | – | – | – | – | – | – | – | – | – | – | –
